# Assay results from ChEMBL document CHEMBL4014327 (J Med Chem, 2017).
# Experiments:
# [1] = Half life in Wistar Han rat at 5 mg/kg, po administered as single dose; format: ADME, organism-based; conditions: in vivo
# Rattus norvegicus [2] = experiment: Inhibition of LPS induced TNFalpha secretion in Sprague-Dawley rat assessed as decrease in TNFalpha level in serum at 0.3 mg/kg, po pretreated for 1 hr followed by LPS challenge measured after 1.5 hrs relative to control; format: functional
# Summary of the method: (§1)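 Male Sprague-Dawley rats, 6-8 weeks old, n = 6-9 per group. Test article was given orally at 0.3, 1, 3 or 30 mg/kg as a solution or suspension in 0.5% methylcellulose and 2% Tween 80 in water; controls received vehicle alone. Ultrapure LPS (0.01 mg/kg) was given iv 1 h later. Blood was drawn 1.5 h after challenge, and serum TNF was measured by MSD.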
# [3] = Solubility of compound in simulated fasted state intestinal fluid at pH 6.5; format: physicochemical
# Summary of the method: (§2)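 Solubility of crystalline material measured in phosphate-buffered saline pH 6.7, unbuffered water pH 8.1 and simulated fasted-state intestinal fluid pH 6.5, reported in μg/mL.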
# [4] = Solubility of compound in phosphate buffer at pH 6.7; format: physicochemical; summary of the method: as §2
# Plasma [5] = experiment: Free plasma concentration in Sprague-Dawley rat LPS model at 3 mg/kg, po after 2.5 hrs; format: ADME, organism-based; conditions: in vivo
# Summary of the method: (§3)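 Male Sprague−Dawley rats, 6−8 weeks old, n = 6−9 per group. Dosed orally at 0.3, 1, 3 or 30 mg/kg in 0.5% methylcellulose/2% Tween 80 in water. Ultrapure LPS 0.01 mg/kg iv given 1 h after dosing. Plasma exposure taken 2.5 h after oral dosing and reported as free concentration using fraction unbound in rat plasma.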
# [6] = biological target: Interleukin-1 receptor-associated kinase 1 (Homo sapiens) (UniProt P51617); experiment: Inhibition of recombinant human GST-tagged IRAK1 expressed in baculovirus at 200 nM
# Sequence of Interleukin-1 receptor-associated kinase 1 (Homo sapiens) (P51617 whole entry, looked up): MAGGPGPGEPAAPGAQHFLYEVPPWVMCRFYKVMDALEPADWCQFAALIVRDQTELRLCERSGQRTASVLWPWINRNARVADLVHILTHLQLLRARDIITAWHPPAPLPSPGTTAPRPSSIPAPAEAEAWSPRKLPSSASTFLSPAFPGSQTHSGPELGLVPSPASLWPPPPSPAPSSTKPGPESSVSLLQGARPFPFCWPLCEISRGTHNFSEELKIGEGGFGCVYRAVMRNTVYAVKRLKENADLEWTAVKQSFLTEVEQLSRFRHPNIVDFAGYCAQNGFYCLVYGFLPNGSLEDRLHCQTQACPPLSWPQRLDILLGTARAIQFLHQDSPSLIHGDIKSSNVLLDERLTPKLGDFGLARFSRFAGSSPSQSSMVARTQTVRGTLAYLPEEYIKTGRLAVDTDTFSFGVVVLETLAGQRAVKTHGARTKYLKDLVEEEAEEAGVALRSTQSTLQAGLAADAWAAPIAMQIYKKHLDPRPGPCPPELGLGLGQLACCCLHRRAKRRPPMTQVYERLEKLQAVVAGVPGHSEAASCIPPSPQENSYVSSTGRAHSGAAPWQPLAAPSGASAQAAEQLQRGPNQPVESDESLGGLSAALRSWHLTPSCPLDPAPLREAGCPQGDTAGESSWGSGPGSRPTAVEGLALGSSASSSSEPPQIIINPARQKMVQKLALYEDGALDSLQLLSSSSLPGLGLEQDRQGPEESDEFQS
# Cytochrome P450 2C8 = Cytochrome P450 2C8 (Homo sapiens, UniProt P10632); experiment: Time dependent inhibition of CYP2C8 in human liver microsomes at 100 uM; format: ADME
# Summary of the method: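 Time-dependent inhibition assessed in pooled human liver microsomes with probe substrates, test compound at 100 μM.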
# [7] = biological target: Vascular endothelial growth factor receptor 2 (Homo sapiens, UniProt P35968); experiment: Inhibition of human recombinant VEGFR2 using CAGAGAIETDKEYYTVKD as substrate after 60 mins by Lance method
# [8] = Volume of distribution at steady state in Beagle dog at 1 mg/kg, iv administered as single dose; format: ADME, organism-based, Canis lupus familiaris; conditions: in vivo, read-out: Vdss
# Summary of the method: (§4)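 Single-dose pharmacokinetic study in male animals, with iv and separate oral administration. Steady-state volume of distribution was derived from plasma concentrations after the iv dose.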
# [9] = Half life in cynomolgus monkey at 1 mg/kg, iv administered as single dose; format: ADME, organism-based, Macaca fascicularis; conditions: in vivo
# [10] = Oral bioavailability in Beagle dog at 5 mg/kg administered as single dose; format: ADME, organism-based, Canis lupus familiaris; conditions: in vivo
# [11] = Apparent permeability in RRCK cells from apical to basolateral side; format: ADME, cell-based, Canis lupus familiaris, MDCKII-LE; conditions: dog, MDCK
# Summary of the method: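 RRCK cell monolayer permeability assay; apparent permeability reported in cm/s.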
# [12] = Apparent intrinsic clearance in human liver microsomes; format: ADME, microsome; conditions: read-out: CLH(app)
# hERG (KCNH2) = hERG (KCNH2) (Homo sapiens, UniProt Q12809); experiment: Inhibition of human ERG at 100 uM by voltage clamp assay
# Summary of the method: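 hERG current measured by voltage clamp, test compound at 100 μM; percent current inhibition.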
# CYP2C8 = CYP2C8 (Homo sapiens, UniProt P10632); experiment: Inhibition of CYP2C8 in human liver microsomes at 3 uM; format: ADME
# [13] = Half life in cynomolgus monkey at 5 mg/kg, po administered as single dose; format: ADME, organism-based, Macaca fascicularis; conditions: in vivo
# [14] = Oral bioavailability in Wistar Han rat at 5 mg/kg administered as single dose; format: ADME, organism-based; conditions: in vivo
# Rattus norvegicus [15] = experiment: Inhibition of LPS induced TNFalpha secretion in Sprague-Dawley rat assessed as decrease in TNFalpha level in serum at 3 mg/kg, po pretreated for 1 hr followed by LPS challenge measured after 1.5 hrs relative to control; format: functional; summary of the method: as §1
# Plasma [16] = experiment: Free plasma concentration in Sprague-Dawley rat LPS model at 1 mg/kg, po after 2.5 hrs; format: ADME, organism-based; conditions: in vivo; summary of the method: as §3
# Canis familiaris = experiment: Plasma clearance in Beagle dog at 1 mg/kg, iv administered as single dose; format: ADME, organism-based, Canis lupus familiaris; conditions: in vivo
# [17] = biological target: Interleukin-1 receptor-associated kinase 3 (Homo sapiens) (UniProt Q9Y616); experiment: Inhibition of IRAK3 in human THP1 cell lysate at 200 nM
# Sequence of Interleukin-1 receptor-associated kinase 3 (Homo sapiens) (Q9Y616 whole entry): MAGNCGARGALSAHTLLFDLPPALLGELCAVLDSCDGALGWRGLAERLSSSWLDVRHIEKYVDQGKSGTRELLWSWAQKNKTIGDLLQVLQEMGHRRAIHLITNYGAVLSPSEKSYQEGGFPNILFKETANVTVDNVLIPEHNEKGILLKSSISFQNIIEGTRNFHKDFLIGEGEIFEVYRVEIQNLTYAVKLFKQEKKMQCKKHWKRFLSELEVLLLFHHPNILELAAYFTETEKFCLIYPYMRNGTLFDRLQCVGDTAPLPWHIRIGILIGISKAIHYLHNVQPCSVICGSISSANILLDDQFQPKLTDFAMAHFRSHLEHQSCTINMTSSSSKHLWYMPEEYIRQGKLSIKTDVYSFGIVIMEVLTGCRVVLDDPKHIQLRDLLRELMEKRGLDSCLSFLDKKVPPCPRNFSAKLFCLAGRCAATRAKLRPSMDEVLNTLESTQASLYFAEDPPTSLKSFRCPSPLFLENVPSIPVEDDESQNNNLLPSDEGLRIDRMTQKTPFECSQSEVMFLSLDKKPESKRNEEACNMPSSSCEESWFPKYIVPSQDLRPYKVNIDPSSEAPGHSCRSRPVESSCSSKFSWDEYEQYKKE
# CYP2C9 = CYP2C9 (Homo sapiens, UniProt P11712); experiment: Inhibition of CYP2C9 in human liver microsomes at 3 uM; format: ADME
# Sequence of CYP2C9 (P11712 whole entry): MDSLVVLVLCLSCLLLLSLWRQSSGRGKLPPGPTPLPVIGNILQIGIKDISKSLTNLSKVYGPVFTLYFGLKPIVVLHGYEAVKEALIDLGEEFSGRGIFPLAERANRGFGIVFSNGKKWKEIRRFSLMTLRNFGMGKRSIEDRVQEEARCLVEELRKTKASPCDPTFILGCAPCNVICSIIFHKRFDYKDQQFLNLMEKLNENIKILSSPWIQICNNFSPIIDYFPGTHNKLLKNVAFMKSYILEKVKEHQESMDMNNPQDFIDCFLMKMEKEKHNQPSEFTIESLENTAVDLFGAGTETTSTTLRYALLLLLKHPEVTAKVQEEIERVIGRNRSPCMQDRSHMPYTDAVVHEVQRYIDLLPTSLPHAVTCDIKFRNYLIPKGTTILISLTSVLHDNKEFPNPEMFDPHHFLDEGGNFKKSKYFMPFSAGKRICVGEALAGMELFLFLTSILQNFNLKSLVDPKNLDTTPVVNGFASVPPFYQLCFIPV
# [18] = biological target: Casein kinase I delta/epsilon (Homo sapiens) (UniProt P48730+P49674); experiment: Inhibition of CK1-delta/epsilon in human THP1 cell lysate at 200 nM
# Sequence of Casein kinase I delta/epsilon (Homo sapiens) (P48730 whole entry, looked up): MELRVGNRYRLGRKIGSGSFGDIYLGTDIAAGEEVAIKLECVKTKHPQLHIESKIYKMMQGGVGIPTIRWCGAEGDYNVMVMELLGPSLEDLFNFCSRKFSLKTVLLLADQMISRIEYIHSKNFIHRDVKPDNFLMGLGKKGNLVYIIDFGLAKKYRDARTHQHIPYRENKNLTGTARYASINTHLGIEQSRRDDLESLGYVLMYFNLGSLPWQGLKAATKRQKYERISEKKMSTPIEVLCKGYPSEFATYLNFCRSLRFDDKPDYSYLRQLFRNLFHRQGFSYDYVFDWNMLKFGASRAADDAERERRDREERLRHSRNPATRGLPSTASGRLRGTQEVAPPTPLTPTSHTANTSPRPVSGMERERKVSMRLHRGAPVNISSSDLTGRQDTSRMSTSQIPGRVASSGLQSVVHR
# Sequence of Casein kinase I delta/epsilon (Homo sapiens) (P49674 whole entry, looked up): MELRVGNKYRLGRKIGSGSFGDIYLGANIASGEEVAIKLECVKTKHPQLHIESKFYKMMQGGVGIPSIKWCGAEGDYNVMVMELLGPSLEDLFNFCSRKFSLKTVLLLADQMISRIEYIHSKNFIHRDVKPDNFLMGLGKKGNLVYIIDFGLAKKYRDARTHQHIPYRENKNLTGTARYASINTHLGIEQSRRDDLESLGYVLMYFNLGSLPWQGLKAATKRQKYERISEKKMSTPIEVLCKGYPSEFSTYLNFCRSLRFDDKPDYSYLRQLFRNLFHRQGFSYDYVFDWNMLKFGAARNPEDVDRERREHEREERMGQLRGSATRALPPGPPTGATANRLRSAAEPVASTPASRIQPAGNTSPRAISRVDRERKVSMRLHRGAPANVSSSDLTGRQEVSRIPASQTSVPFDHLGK
# [19] = biological target: T1, Interleukin-1 receptor-associated kinase 4 (Homo sapiens) (UniProt Q9NWZ3); experiment: Inhibition of recombinant human full length His-tagged IRAK4 expressed in baculovirus at 200 nM
# T1 sequence (whole entry): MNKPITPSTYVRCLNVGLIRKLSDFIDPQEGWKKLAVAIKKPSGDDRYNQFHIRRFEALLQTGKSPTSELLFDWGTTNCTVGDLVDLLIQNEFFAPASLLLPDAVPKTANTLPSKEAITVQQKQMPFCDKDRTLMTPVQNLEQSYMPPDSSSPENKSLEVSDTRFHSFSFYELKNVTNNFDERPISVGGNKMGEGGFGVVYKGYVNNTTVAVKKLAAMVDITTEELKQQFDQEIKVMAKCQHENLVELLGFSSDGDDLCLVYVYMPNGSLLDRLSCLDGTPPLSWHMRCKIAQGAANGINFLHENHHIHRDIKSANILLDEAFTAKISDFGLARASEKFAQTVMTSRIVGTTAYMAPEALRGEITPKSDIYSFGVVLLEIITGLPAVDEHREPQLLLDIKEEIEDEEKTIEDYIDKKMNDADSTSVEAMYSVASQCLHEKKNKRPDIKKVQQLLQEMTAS
# [20] = biological target: MAP kinase-interacting serine/threonine-protein kinase 2 (Homo sapiens) (UniProt Q9HBH9); experiment: Inhibition of N-terminal-GST-tagged human full length MNK2 expressed in baculovirus at 200 nM
# Sequence of MAP kinase-interacting serine/threonine-protein kinase 2 (Homo sapiens) (Q9HBH9 whole entry, looked up): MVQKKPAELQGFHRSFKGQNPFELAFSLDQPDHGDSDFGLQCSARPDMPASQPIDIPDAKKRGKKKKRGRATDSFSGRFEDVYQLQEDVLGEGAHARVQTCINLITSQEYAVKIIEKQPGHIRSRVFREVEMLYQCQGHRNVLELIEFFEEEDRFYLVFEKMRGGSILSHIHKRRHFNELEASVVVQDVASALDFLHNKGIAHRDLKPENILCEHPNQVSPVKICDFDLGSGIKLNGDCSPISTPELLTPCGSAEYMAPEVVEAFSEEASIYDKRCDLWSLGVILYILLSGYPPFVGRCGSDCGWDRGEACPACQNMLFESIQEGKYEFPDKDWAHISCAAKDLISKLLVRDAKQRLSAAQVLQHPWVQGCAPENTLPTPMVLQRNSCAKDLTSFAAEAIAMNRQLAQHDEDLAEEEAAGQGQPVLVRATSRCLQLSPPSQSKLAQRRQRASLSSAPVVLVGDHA
# [21] = biological target: Dual specificity protein kinase CLK4 (Homo sapiens) (UniProt Q9HAZ1); experiment: Inhibition of recombinant human full length GST-tagged CLK4 expressed in baculovirus at 200 nM
# Sequence of Dual specificity protein kinase CLK4 (Homo sapiens) (Q9HAZ1 whole entry, looked up): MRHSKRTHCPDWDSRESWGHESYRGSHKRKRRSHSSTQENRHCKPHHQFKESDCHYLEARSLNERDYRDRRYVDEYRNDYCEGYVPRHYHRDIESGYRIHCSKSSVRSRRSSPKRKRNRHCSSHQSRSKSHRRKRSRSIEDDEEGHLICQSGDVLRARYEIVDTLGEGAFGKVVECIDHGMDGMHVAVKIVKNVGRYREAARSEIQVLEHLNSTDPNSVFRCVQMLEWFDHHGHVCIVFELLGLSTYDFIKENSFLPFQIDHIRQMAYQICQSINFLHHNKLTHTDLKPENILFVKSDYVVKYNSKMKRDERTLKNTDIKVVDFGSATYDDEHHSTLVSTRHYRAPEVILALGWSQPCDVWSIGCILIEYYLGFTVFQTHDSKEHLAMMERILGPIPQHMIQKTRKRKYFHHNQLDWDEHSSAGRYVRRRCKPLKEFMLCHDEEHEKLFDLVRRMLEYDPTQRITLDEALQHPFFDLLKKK
# [22] = Volume of distribution at steady state in Wistar Han rat at 1 mg/kg, iv administered as single dose; format: ADME, organism-based; conditions: in vivo, read-out: Vdss; summary of the method: as §4
# Rattus norvegicus [23] = experiment: Inhibition of LPS induced TNFalpha secretion in Sprague-Dawley rat assessed as decrease in TNFalpha level in serum at 1 mg/kg, po pretreated for 1 hr followed by LPS challenge measured after 1.5 hrs relative to control; format: functional; summary of the method: as §1
# CYP2D6 = CYP2D6 (Homo sapiens, UniProt P10635); experiment: Inhibition of CYP2D6 in human liver microsomes at 3 uM; format: ADME
# Sequence of CYP2D6 (P10635 whole entry): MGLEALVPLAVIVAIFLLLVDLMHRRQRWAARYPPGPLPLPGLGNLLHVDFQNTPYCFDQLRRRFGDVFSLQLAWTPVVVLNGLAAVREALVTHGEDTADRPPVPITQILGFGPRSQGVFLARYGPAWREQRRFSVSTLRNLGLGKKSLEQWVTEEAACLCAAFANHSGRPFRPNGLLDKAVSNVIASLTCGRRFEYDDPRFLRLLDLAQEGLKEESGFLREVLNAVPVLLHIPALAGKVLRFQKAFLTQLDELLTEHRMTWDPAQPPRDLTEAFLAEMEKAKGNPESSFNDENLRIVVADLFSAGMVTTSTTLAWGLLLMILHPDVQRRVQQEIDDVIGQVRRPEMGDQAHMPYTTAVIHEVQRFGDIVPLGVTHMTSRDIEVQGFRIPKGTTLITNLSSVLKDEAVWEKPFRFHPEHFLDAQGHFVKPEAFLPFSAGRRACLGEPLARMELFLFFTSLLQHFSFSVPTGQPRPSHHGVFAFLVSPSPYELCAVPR
# CYP3A4 = CYP3A4 (Homo sapiens, UniProt P08684); experiment: Inhibition of CYP3A4 in human liver microsomes at 3 uM; format: ADME
# Sequence of CYP3A4 (P08684 whole entry): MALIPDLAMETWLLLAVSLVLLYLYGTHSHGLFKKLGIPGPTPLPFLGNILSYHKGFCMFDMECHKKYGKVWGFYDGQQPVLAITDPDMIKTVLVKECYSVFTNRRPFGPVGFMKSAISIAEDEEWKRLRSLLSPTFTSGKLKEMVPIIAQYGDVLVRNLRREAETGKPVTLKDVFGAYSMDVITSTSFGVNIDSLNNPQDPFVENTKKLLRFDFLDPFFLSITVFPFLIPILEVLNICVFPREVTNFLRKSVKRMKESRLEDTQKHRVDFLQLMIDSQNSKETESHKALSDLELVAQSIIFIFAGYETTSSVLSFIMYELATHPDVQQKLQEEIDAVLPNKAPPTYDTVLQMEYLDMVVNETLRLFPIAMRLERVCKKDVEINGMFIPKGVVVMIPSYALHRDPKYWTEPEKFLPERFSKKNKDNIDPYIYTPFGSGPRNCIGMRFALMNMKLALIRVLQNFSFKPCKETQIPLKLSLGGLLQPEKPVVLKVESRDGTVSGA
# [24] = Lipophilicity, log D of compound; format: physicochemical; conditions: octanol/water
# [25] = Solubility of compound in water at pH 8.1; format: physicochemical; summary of the method: as §2
compound,measurement,setting,value
CC[C@@H]1[C@H](F)C(=O)N[C@@H]1COc1nccc2cc(C(N)=O)c(OC)cc12 [ZIMLOVISERTIB],half-life,[1],1.4 to 2.1 h
same,inhibition in vivo at 0.3 mg/kg,Rattus norvegicus [2],12%
same,solubility,[3],62 µg/mL
same,solubility,[4],57 µg/mL
same,Cp(f),Plasma [5],19 nM
same,inhibition,[6],> 70%
same,TDI,Cytochrome P450 2C8,Not Active
same,IC50,[7],5.33 µM
same,Vd,[8],0.77 L/kg
same,half-life,[9],1.7 h
same,bioavailability,[10],41%
same,Papp A→B,[11],9.6 ×10⁻⁶ cm/s
same,microsomal CLint,[12],25 µL/min/mg
same,inhibition at 100 µM,hERG (KCNH2),25%
same,inhibition at 3 µM,CYP2C8,< 5%
same,half-life,[13],6.2 h
same,bioavailability,[14],34 to 50%
same,inhibition in vivo at 3 mg/kg,Rattus norvegicus [15],60%
same,Cp(f),Plasma [16],7.7 nM
same,clearance,Canis familiaris,10 mL/min/kg
same,inhibition,[17],> 50%
same,inhibition at 3 µM,CYP2C9,< 5%
same,inhibition,[18],> 50%
same,inhibition,[19],100%
same,inhibition,[20],> 70%
same,inhibition,[21],> 70%
same,Vd,[22],1.8 L/kg
same,inhibition in vivo at 1 mg/kg,Rattus norvegicus [23],52%
same,inhibition at 3 µM,CYP2D6,< 5%
same,inhibition at 3 µM,CYP3A4,< 5%
same,logD,[24],2
same,solubility,[25],65 µg/mL
